From ChEMBL document CHEMBL2413001, “Exploring pyrimidine-substituted curcumin analogues: design, synthesis and effects on EGFR signaling” (Bioorg Med Chem, 2013)
Activity calls are given as the source filed them. The rule behind the calls is not given here.

How the values were obtained:
[1] = molecular target: Epidermal growth factor receptor (Homo sapiens) (UniProt P00533); experiment: Inhibition of EGFR signaling in human HCT116 cells assessed as inhibition of cyclin E1 expression after 24 hrs by Western blot analysis; assay type: cell-based; settings: HCT-116
Chain of Epidermal growth factor receptor (Homo sapiens) (P00533 whole entry): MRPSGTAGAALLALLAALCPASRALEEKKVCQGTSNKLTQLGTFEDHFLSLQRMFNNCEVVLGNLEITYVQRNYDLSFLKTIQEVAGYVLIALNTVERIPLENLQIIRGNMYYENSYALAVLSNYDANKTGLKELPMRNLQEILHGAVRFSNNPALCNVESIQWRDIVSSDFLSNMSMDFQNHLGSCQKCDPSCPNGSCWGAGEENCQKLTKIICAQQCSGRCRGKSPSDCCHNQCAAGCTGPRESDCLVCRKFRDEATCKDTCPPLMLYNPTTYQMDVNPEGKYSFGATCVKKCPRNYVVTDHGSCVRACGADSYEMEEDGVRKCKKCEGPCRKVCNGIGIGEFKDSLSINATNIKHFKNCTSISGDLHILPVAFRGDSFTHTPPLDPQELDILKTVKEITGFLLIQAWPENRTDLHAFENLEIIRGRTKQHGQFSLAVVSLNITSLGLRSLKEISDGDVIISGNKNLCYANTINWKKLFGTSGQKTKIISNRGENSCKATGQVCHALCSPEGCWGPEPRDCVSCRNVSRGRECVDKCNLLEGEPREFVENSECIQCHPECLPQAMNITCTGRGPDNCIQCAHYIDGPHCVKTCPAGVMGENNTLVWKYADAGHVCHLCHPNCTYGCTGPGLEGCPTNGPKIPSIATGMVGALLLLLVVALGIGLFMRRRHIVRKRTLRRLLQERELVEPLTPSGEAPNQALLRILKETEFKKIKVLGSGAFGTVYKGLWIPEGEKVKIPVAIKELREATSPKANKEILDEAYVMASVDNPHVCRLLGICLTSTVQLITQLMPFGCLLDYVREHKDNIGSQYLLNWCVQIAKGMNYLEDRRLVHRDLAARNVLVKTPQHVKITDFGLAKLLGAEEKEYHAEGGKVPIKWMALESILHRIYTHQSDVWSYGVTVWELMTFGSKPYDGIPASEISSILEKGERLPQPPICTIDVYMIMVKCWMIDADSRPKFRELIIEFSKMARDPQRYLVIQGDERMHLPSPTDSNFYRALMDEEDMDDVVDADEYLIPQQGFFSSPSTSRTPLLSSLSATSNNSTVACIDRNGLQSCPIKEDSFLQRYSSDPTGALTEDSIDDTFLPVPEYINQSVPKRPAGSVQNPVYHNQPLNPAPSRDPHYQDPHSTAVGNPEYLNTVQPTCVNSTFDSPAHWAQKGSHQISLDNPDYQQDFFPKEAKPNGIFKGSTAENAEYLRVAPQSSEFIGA

[2] = molecular target: Epidermal growth factor receptor (Homo sapiens) (UniProt P00533); experiment: Inhibition of EGFR signaling in human HCT116 cells assessed as effect on CDK2 expression at 5 to 20 uM after 24 hrs by Western blot analysis; assay type: cell-based; settings: HCT-116
HCT-116 [3] = experiment: Inhibition of EGFR protein expression in human HCT116 cells after 72 hrs by Western blot analysis; assay type: functional, cell-based
Procedure, shortened: (§1)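 HCT116 or HT29 seeded at 8 × 10⁴ cells/ml in 15 cm dishes for 24 h, then treated for 72 h at 20 µM or at 5, 10 and 20 µM. Whole-cell lysates were made in Tris-HCl/NaCl/Triton buffer with phosphatase and protease inhibitors (pH 7.5), sonicated and cleared at 10,000g; protein was measured by BCA. Blots were blocked in 5% milk/TBST and developed by ECL. P-EGFR(Tyr1068) and total EGFR bands were normalized to β-tubulin, as means of three experiments.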

[4] = molecular target: Epidermal growth factor receptor (Homo sapiens) (UniProt P00533); experiment: Inhibition of EGFR signaling in human HCT116 cells assessed as inhibition of cyclin D1 expression after 24 hrs by Western blot analysis; assay type: cell-based; settings: HCT-116
HT-29 [5] = experiment: Cytotoxicity against human HT-29 cells assessed as growth inhibition after 48 hrs by resazurin assay; assay type: functional, cell-based
Procedure, shortened: (§2)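 HCT116 or HT29 seeded at 2000 cells/well, grown 24 h, then given fresh complete McCoy's 5A (5% FBS, 0.1% DMSO final) containing serial compound concentrations for 48 h. Resazurin was added for 16 h and fluorescence read at ex 544/em 595 nm as a measure of living cells. IC50 was calculated by the Logit approach; values are mean ± SD.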

HT-29 [6] = experiment: Cell cycle arrest in human HT-29 cells assessed as increase in G2/M population at 5 uM after 24 hrs by flow cytometry relative to control; assay type: functional
Procedure, shortened: (§3)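 HCT116 or HT29 cells seeded at 4 × 10⁴ cells/ml in 6-well plates and left 24 h to attach, then exposed for 24 h in complete McCoy's 5A (5% FBS) with 0.1% DMSO final, at 5, 10 or 20 µM. Floating and trypsinized cells were pooled, PBS-washed, fixed overnight in 70% ethanol at 4 °C and stained with PI/RNase for 15 min at room temperature. Flow DNA content gave G0/G1, S and G2/M fractions as fold of control, from three independent assays.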

[7] = molecular target: Epidermal growth factor receptor (Homo sapiens) (UniProt P00533); experiment: Inhibition of EGFR signaling in human HCT116 cells assessed as effect on CDK4 expression at 5 to 20 uM after 24 hrs by Western blot analysis; assay type: cell-based; settings: HCT-116
HCT-116 [8] = experiment: Cytotoxicity against human HCT116 cells assessed as growth inhibition after 48 hrs by resazurin assay; assay type: functional, cell-based; procedure, shortened: as §2
HCT-116 [9] = experiment: Cell cycle arrest in human HCT116 cells assessed as increase in G2/M population at 5 uM after 24 hrs by flow cytometry relative to control; assay type: functional; procedure, shortened: as §3
HCT-116 [10] = experiment: Induction of apoptosis in human HCT116 cells assessed as increase in Bax expression after 72 hrs by Western blot analysis; assay type: functional, cell-based
Procedure, shortened: (§4)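 HCT116 only, seeded at 8 × 10⁴ cells/ml in 15 cm dishes for 24 h, then treated for 72 h at 20 µM or at 5, 10 and 20 µM. Lysed in Triton lysis buffer (pH 7.5) with inhibitors, sonicated, and protein assayed by BCA. Western blots were developed by ECL. Band intensities were normalized to β-actin, as means of three independent experiments; the Bax/Bcl-2 ratio was expressed relative to untreated control.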

HT-29 [11] = experiment: Inhibition of EGFR protein expression in human HT-29 cells after 72 hrs by Western blot analysis; assay type: functional, cell-based; procedure, shortened: as §1
HCT-116 [12] = experiment: Cell cycle arrest in human HCT116 cells assessed as increase in G2/M population at 10 uM after 24 hrs by flow cytometry relative to control; assay type: functional; procedure, shortened: as §3
HCT-116 [13] = experiment: Cell cycle arrest in human HCT116 cells assessed as increase in G2/M population at 20 uM after 24 hrs by flow cytometry relative to control; assay type: functional; procedure, shortened: as §3
HCT-116 [14] = experiment: Induction of apoptosis in human HCT116 cells assessed as ratio of Bax to Bcl-2 expression at 10 uM after 72 hrs by Western blot analysis relative to control; assay type: functional; procedure, shortened: as §4
HT-29 [15] = experiment: Cell cycle arrest in human HT-29 cells assessed as increase in G2/M population at 20 uM after 24 hrs by flow cytometry relative to control; assay type: functional; procedure, shortened: as §3
HT-29 [16] = experiment: Cell cycle arrest in human HT-29 cells assessed as accumulation at G0/G1 phase at 5 uM after 24 hrs by flow cytometry relative to control; assay type: functional, cell-based; procedure, shortened: as §3
HCT-116 [17] = experiment: Induction of apoptosis in human HCT116 cells assessed as ratio of Bax to Bcl-2 expression at 20 uM after 72 hrs by Western blot analysis relative to control; assay type: functional; procedure, shortened: as §4
HCT-116 [18] = experiment: Induction of apoptosis in human HCT116 cells assessed as effect on HSP-90 expression after 72 hrs by Western blot analysis; assay type: functional, cell-based; procedure, shortened: as §4
[19] = molecular target: Epidermal growth factor receptor (Homo sapiens) (UniProt P00533); experiment: Inhibition of EGFR signaling in human HCT116 cells assessed as induction of p21 WAF-1/CIP-1 expression at 20 uM after 24 hrs by Western blot analysis relative to control; assay type: cell-based; settings: HCT-116
HCT-116 [20] = experiment: Induction of apoptosis in human HCT116 cells assessed as PARP cleavage after 72 hrs by Western blot analysis; assay type: functional, cell-based; procedure, shortened: as §4
[21] = molecular target: Epidermal growth factor receptor (Homo sapiens) (UniProt P00533); experiment: Inhibition of EGFR signaling in human HCT116 cells assessed as induction of p21 WAF-1/CIP-1 expression at 10 uM after 24 hrs by Western blot analysis relative to control; assay type: cell-based; settings: HCT-116
[22] = molecular target: Epidermal growth factor receptor (Homo sapiens) (UniProt P00533); experiment: Inhibition of EGFR signaling in human HCT116 cells assessed as inhibition of Rb expression after 24 hrs by Western blot analysis; assay type: cell-based; settings: HCT-116
HCT-116 [23] = experiment: Induction of apoptosis in human HCT116 cells assessed as ratio of Bax to Bcl-2 expression at 5 uM after 72 hrs by Western blot analysis relative to control; assay type: functional; procedure, shortened: as §4
[24] = molecular target: Epidermal growth factor receptor (Homo sapiens) (UniProt P00533); experiment: Inhibition of EGFR phosphorylation at Tyr1068 residue in human HT-29 cells after 72 hrs by Western blot analysis; assay type: cell-based; procedure, shortened: as §1
HT-29 [25] = experiment: Cell cycle arrest in human HT-29 cells assessed as increase in G2/M population at 10 uM after 24 hrs by flow cytometry relative to control; assay type: functional; procedure, shortened: as §3
[26] = molecular target: Epidermal growth factor receptor (Homo sapiens) (UniProt P00533); experiment: Inhibition of EGFR signaling in human HCT116 cells assessed as induction of p21 WAF-1/CIP-1 expression at 5 uM after 24 hrs by Western blot analysis relative to control; assay type: cell-based; settings: HCT-116
HCT-116 [27] = experiment: Cell cycle arrest in human HCT116 cells assessed as accumulation at G0/G1 phase at 5 uM after 24 hrs by flow cytometry relative to control; assay type: functional, cell-based; procedure, shortened: as §3
HCT-116 [28] = experiment: Induction of apoptosis in human HCT116 cells assessed as reduction in Bcl-2 expression after 72 hrs by Western blot analysis; assay type: functional, cell-based; procedure, shortened: as §4
HCT-116 [29] = experiment: Induction of apoptosis in human HCT116 cells assessed as effect on HSP-70 expression after 72 hrs by Western blot analysis; assay type: functional, cell-based; procedure, shortened: as §4
[30] = molecular target: Epidermal growth factor receptor (Homo sapiens) (UniProt P00533); experiment: Inhibition of EGFR phosphorylation at Tyr1068 residue in human HCT116 cells after 72 hrs by Western blot analysis; assay type: cell-based; settings: HCT-116; procedure, shortened: as §1
HCT-116 [31] = experiment: Induction of apoptosis in human HCT116 cells assessed as caspase-3 activation after 72 hrs by Western blot analysis; assay type: functional, cell-based; procedure, shortened: as §4

COc1ccc(/C=C/c2cc(/C=C/c3ccc(OC)c(OC)c3)nc(NCCO)n2)cc1OC
inhibition [1]: Dose-dependent effect
inhibition [2]: inactive
inhibition (HCT-116 [3]): Dose-dependent effect
inhibition [4]: Dose-dependent effect
growth inhibition (GI) (HT-29 [5]): Dose-dependent effect
IC50 (HT-29 [5]; HT-29, 48 h): 7.1 µM
fold change (FC) (HT-29 [6]): 1.86
inhibition [7]: inactive
growth inhibition (GI) (HCT-116 [8]): Dose-dependent effect
IC50 (HCT-116 [8]; HCT-116, 48 h): 6.2 µM
fold change (FC) (HCT-116 [9]): 1.54
Activity (HCT-116 [10]): Dose-dependent effect
inhibition (HT-29 [11]): Dose-dependent effect
fold change (FC) (HCT-116 [12]): 1.78
fold change (FC) (HCT-116 [13]): 2.05
Ratio (HCT-116 [14]): 17
fold change (FC) (HT-29 [15]): 2.4
Activity (HT-29 [16]): Active
Ratio (HCT-116 [17]): 19
Activity (HCT-116 [18]): Dose-dependent effect
fold change (FC) [19]: 25.7
Activity (HCT-116 [20]): Dose-dependent effect
fold change (FC) [21]: 28.6
inhibition [22]: Dose-dependent effect
Ratio (HCT-116 [23]): 2.1
inhibition [24]: Dose-dependent effect
fold change (FC) (HT-29 [25]): 1.94
fold change (FC) [26]: 21.4
Activity (HCT-116 [27]): Active
Activity (HCT-116 [28]): Dose-dependent effect
Activity (HCT-116 [29]): Dose-dependent effect
inhibition [30]: Dose-dependent effect
Activity (HCT-116 [31]): Dose-dependent effect
